Assay results published in ChEMBL document CHEMBL1144557, “The novel C-5 aryl, alkenyl, and alkynyl substituted uracil derivatives of L-ascorbic acid: synthesis, cytostatic, and antiviral activity evaluations” (Bioorg Med Chem, 2007).
Values after ≈ are worked out from the molar mass of the structure shown.

Tests used:
MCF7 = test: Antiproliferative activity against human MCF7 cells after 72 hrs by MTT assay; assay type: functional, cell-based; conditions: MCF7, 72 h
How it was run: (§1)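 Monolayers grown in DMEM with 10% FBS, 2 mM L-glutamine and penicillin/streptomycin at 37 °C, 5% CO2. Seeded at 1 × 10⁴–3 × 10⁴ cells/mL on day 0. Compounds from 0.04 M DMSO stocks added at five 10-fold dilutions (10⁻⁸–10⁻⁴ M final), with matched DMSO controls, for 72 h. MTT added for 4 h, formazan dissolved in DMSO, absorbance read at 570 nm. Percentage growth calculated against time-zero and untreated OD. IC50 is 50% inhibition of proliferation.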

Punta Toro virus = test: Antiviral activity against Punta Toro virus-induced cytopathogenicity in Vero cells; assay type: functional
Human alphaherpesvirus 1 [1] = test: Antiviral activity against HSV1 KOS-induced cytopathogenicity in E6SM cells; assay type: functional; conditions: Human alphaherpesvirus 1, KOS
SW-620 = test: Antiproliferative activity against human SW620 cells after 72 hrs by MTT assay; assay type: functional, cell-based; conditions: SW-620, 72 h; how it was run: as §1
[2] = Cytotoxicity against E6SM cells; assay type: cell-based; conditions: human
How it was run: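 Cells seeded at 5 × 10³ cells/well and exposed to medium containing a range of test compound concentrations. After 3 days at 37 °C, cell morphology examined microscopically. Reported as minimum cytotoxic concentration (MCC), the concentration causing a microscopically detectable alteration of normal cell morphology.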

HEp-2 = test: Antiproliferative activity against human Hep2 cells after 72 hrs by MTT assay; assay type: functional, cell-based; conditions: HEp-2, 72 h; how it was run: as §1
L1210 = test: Antiproliferative activity against mouse L1210 cells; assay type: functional, cell-based
How it was run: (§2)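 Suspension cells seeded at 50 × 10³ cells/well with a range of test compound concentrations. Cell number counted with a Coulter counter after 2 days (L1210) or 3 days (Molt4/C8, CEM). IC50 is the concentration that cuts cell growth by 50% versus untreated controls, read from plots of cell number (% of control) against concentration.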

CCRF-CEM = test: Antiproliferative activity against human CEM cells; assay type: functional, cell-based; how it was run: as §2
WI-38 = test: Antiproliferative activity against human WI38 cells after 72 hrs by MTT assay; assay type: functional, cell-based; conditions: WI-38, 72 h; how it was run: as §1
[3] = tested on: Vesicular stomatitis virus; test: Antiviral activity against in Vesicular stomatitis virus-induced cytopathogenicity in E6SM cells; assay type: functional
HeLa = test: Antiproliferative activity against human HeLa cells after 72 hrs by MTT assay; assay type: functional, cell-based; how it was run: as §1
[4] = tested on: Vesicular stomatitis virus; test: Antiviral activity against in Vesicular stomatitis virus- induced cytopathogenicity in HeLa cells; assay type: functional
Human alphaherpesvirus 1 [5] = test: Antiviral activity against HSV1 TK- KOS ACV-induced cytopathogenicity in E6SM cells; assay type: functional; conditions: Human alphaherpesvirus 1, KOS
Sindbis virus = test: Antiviral activity against Sindbis virus-induced cytopathogenicity in Vero cells; assay type: functional
Coxsackievirus B4 = test: Antiviral activity against Coxsackie virus B4-induced cytopathogenicity in Vero cells; assay type: functional; conditions: Enterovirus B
[6] = Antiproliferative activity against human Molt4/C8 cells; assay type: functional, cell-based; conditions: MOLT-4; how it was run: as §2
MIA PaCa-2 = test: Antiproliferative activity against human MiaPaCa2 cells after 72 hrs by MTT assay; assay type: functional, cell-based; conditions: Homo sapiens, MIA PaCa-2, 72 h; read-out: IC50; how it was run: as §1
Human alphaherpesvirus 2 = test: Antiviral activity against HSV2 G-induced cytopathogenicity in E6SM cells; assay type: functional; conditions: Human alphaherpesvirus 2, G

SMILES	IC50 (MCF7) [µM]	MIC (Punta Toro virus) [µM]	MIC (Human alphaherpesvirus 1 [1]) [µM]	IC50 (SW-620) [µM]	MCC ([2]; read-out: MCC) [µM]	IC50 (HEp-2) [µM]	IC50 (L1210) [µM]	IC50 (CCRF-CEM) [µM]	IC50 (WI-38) [µM]	MIC [3] [µM]	IC50 (HeLa) [µM]	MIC [4] [µM]	MIC (Human alphaherpesvirus 1 [5]) [µM]	MIC (Sindbis virus) [µM]	MIC (Coxsackievirus B4) [µM]	IC50 [6] [µM]	IC50 (MIA PaCa-2) [µM]	MIC (Human alphaherpesvirus 2) [µM]	MCC ([2]; read-out: MIC) [µM]
C=CCc1cn(C/C=C2\OC(=O)C(OCc3ccccc3)=C2OCc2ccccc2)c(=O)[nH]c1=O	4.7	> 40	> 8	2.7	40	4.7	20	20	10.4	> 8	2.9	24 (≈ 11.3 µg/mL)	> 8	24 (≈ 11.3 µg/mL)	24 (≈ 11.3 µg/mL)	20	5	> 8	
O=C1O/C(=C\Cn2cc(-c3cccs3)c(=O)[nH]c2=O)C(OCc2ccccc2)=C1OCc1ccccc1	17	> 156	> 156	21	780	18	142	117	19	> 156	18	> 156	> 6.4	> 156	> 156	150	16.5	> 156	
C=C=Cc1cn(C/C=C2\OC(=O)C(OCc3ccccc3)=C2OCc2ccccc2)c(=O)[nH]c1=O	77	> 200	> 8	> 100	40	> 100	> 250	> 250	> 100	8 (≈ 3.76 µg/mL)	> 100	> 40	> 8	> 200	> 200	> 250	> 100	> 8	
Nc1nc2c(ncn2COCCO)c(=O)[nH]1 [ACYCLOVIR]			0.48 (≈ 0.108 µg/mL)							> 500			60 (≈ 13.5 µg/mL)					0.8 (≈ 0.18 µg/mL)	> 500
O=C1O/C(=C\Cn2cc(-c3ccc(Cl)o3)c(=O)[nH]c2=O)C(OCc2ccccc2)=C1OCc1ccccc1	≥ 100	> 150	> 150	> 100	752	> 100	165	162	> 100	150 (≈ 79.9 µg/mL)	≥ 100	> 150	> 150	> 150	> 150	158	≥ 100	> 150	
O=C1O/C(=C\Cn2cc(-c3ccc(Br)o3)c(=O)[nH]c2=O)C(OCc2ccccc2)=C1OCc1ccccc1	29	> 70	> 70	49	347	28	115	134	16	70 (≈ 40.4 µg/mL)	24	70 (≈ 40.4 µg/mL)	> 70	> 70	> 70	125	27	> 70	
O=C1O/C(=C\Cn2cc(-c3ccco3)c(=O)[nH]c2=O)C(OCc2ccccc2)=C1OCc1ccccc1	2	> 6.4	> 6.4	2.4	32	2.2	6.8	7	1.8	> 6.4	2	> 6.4	> 6.4	> 6.4	> 6.4	6.6	1.6	> 6.4	
Nc1ncnc2c1ncn2C[C@H](O)CO [(S)-DHPA]		300 (≈ 62.8 µg/mL)										> 500		> 500	> 500				
O=C1O/C(=C\Cn2cc(/C=C/Br)c(=O)[nH]c2=O)C(OCc2ccccc2)=C1OCc1ccccc1	40	> 150	> 150	> 100	746	40	196	233	38	150 (≈ 80.6 µg/mL)	45	> 150	> 150	> 150	> 150	≥ 200	> 100	> 150	
